# Key:
# [1] = target: T1, Receptor-type tyrosine-protein kinase FLT3 (Homo sapiens, UniProt P36888); assay: Inhibition of FLT3 in human MOLM-13 cells; assay type: cell-based
# T1 sequence (P36888 whole entry): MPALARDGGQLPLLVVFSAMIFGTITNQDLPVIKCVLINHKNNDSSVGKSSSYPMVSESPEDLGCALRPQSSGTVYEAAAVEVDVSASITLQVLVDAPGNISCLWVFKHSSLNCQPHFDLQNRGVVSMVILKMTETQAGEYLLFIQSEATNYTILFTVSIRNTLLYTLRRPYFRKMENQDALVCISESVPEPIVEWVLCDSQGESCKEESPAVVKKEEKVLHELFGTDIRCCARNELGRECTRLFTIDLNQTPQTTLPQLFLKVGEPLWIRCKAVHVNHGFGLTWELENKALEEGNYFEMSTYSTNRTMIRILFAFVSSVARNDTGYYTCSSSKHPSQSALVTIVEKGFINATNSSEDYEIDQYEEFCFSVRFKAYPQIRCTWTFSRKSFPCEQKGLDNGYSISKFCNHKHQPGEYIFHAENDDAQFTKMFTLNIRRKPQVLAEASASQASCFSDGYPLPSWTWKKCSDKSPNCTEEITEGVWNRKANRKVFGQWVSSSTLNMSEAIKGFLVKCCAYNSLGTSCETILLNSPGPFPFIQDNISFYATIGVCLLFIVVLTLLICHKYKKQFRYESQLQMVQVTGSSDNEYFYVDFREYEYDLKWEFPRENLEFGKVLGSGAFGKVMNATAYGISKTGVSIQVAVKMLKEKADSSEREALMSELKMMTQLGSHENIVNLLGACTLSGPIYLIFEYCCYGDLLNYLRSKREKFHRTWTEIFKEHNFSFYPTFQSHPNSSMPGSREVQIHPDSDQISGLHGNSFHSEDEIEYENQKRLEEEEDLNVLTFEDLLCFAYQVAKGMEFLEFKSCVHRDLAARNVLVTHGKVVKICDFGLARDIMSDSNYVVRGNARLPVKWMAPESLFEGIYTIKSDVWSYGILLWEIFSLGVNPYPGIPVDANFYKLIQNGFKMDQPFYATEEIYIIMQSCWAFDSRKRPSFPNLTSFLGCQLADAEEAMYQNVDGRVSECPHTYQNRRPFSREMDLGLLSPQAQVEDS
# How it was run: (§1)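 Cell proliferation assay. IC50 is the concentration that inhibits proliferation by 50%, taken from dose–response curves. Mean ± SEM of at least three independent experiments.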
# [2] = target: T2, Tyrosine-protein kinase JAK2 (Homo sapiens, UniProt O60674); assay: Inhibition of human JAK2 JH1 expressed in baculovirus infected Sf9 cells assessed as residual activity at 100 nM relative to control
# T2 sequence (O60674 whole entry): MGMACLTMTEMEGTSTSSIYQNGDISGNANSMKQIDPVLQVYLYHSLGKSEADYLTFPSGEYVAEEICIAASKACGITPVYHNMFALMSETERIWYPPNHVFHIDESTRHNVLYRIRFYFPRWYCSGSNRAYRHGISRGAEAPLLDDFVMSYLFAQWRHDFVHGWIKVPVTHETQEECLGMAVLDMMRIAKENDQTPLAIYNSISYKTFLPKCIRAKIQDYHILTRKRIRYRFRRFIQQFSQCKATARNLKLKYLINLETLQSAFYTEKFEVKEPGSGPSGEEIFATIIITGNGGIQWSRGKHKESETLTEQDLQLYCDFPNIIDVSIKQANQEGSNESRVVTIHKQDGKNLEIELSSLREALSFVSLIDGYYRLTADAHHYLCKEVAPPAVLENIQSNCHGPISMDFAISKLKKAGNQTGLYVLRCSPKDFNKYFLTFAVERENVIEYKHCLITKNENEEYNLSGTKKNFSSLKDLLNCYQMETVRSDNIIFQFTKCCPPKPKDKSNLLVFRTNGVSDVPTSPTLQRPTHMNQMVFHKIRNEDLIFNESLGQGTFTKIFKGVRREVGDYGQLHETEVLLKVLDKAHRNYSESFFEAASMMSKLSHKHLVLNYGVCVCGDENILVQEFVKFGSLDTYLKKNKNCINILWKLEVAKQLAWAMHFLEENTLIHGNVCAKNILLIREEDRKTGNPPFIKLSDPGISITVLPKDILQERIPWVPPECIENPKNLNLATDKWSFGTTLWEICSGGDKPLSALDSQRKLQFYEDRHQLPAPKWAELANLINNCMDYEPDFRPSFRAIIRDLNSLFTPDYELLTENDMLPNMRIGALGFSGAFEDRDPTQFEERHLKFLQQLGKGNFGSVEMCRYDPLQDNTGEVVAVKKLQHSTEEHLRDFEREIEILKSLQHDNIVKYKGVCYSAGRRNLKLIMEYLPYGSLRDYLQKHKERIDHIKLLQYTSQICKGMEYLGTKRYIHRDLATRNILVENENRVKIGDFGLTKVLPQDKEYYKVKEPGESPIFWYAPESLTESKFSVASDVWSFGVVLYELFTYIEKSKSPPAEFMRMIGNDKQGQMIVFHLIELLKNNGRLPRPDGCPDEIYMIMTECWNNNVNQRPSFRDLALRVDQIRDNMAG
# [3] = target: Tyrosine-protein kinase JAK2 (Homo sapiens, UniProt O60674, V617F); assay: Inhibition of JAK2 V617F mutant in human SET2 cells; assay type: cell-based; how it was run: as §1
# Chain of Tyrosine-protein kinase JAK2 (Homo sapiens, UniProt O60674, V617F) (O60674 whole entry V617F): as the sequence (O60674 whole entry) above, with V617F counted along it
# [4] = Metabolic stability in human liver microsomes assessed as half life; assay type: ADME, Microsome
# [5] = target: Tyrosine-protein kinase JAK2 (Mus musculus, UniProt Q62120, V617F); assay: Inhibition of JAK2 V617F mutant in mouse BaF3 cells; assay type: cell-based; how it was run: as §1
# Chain of Tyrosine-protein kinase JAK2 (Mus musculus, UniProt Q62120, V617F) (Q62120 as listed by the source V617F): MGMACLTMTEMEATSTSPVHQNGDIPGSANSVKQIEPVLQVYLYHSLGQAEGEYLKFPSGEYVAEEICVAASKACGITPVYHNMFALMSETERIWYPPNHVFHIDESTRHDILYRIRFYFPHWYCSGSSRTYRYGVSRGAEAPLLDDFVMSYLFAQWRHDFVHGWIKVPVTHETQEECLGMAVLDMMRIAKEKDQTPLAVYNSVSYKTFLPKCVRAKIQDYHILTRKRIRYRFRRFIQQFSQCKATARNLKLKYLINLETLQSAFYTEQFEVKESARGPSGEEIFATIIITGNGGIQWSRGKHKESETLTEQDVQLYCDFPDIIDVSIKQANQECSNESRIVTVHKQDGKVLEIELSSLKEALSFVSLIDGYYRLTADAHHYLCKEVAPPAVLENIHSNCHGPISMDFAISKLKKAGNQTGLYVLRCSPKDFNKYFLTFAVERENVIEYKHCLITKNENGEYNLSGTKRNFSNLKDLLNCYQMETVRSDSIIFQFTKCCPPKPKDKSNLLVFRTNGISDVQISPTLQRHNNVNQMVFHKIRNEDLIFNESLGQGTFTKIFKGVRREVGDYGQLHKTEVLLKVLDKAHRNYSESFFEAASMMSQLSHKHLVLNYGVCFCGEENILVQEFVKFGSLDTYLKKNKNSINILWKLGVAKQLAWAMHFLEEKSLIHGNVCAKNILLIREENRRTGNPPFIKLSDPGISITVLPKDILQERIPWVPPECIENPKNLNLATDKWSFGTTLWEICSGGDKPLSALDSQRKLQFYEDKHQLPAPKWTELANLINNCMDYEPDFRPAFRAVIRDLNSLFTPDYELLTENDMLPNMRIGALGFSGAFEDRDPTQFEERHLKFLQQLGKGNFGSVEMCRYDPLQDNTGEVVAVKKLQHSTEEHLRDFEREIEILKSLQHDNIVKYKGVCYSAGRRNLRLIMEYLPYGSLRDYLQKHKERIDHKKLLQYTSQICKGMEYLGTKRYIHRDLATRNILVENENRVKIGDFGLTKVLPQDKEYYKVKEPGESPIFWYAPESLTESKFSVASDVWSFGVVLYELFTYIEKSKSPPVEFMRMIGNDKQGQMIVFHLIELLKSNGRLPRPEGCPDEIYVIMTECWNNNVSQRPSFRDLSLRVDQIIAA
# [6] = target: T1, Receptor-type tyrosine-protein kinase FLT3; assay: Inhibition of FLT3 (unknown origin) in presence of Mg/ATP mixture by [gamma p33]-ATP based radiometric assay
# How it was run: (§2)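 IC50 values determined by Eurofins Discovery.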
# [7] = target: T2, Tyrosine-protein kinase JAK2; assay: Inhibition of JAK2 (unknown origin) in presence of Mg/ATP mixture by [gamma p33]-ATP based radiometric assay; how it was run: as §2
# [8] = target: Tyrosine-protein kinase JAK1 (Homo sapiens, UniProt P23458); assay: Inhibition of JAK1 (unknown origin) in presence of Mg/ATP mixture by [gamma p33]-ATP based radiometric assay; how it was run: as §2
# Chain of Tyrosine-protein kinase JAK1 (P23458 whole entry): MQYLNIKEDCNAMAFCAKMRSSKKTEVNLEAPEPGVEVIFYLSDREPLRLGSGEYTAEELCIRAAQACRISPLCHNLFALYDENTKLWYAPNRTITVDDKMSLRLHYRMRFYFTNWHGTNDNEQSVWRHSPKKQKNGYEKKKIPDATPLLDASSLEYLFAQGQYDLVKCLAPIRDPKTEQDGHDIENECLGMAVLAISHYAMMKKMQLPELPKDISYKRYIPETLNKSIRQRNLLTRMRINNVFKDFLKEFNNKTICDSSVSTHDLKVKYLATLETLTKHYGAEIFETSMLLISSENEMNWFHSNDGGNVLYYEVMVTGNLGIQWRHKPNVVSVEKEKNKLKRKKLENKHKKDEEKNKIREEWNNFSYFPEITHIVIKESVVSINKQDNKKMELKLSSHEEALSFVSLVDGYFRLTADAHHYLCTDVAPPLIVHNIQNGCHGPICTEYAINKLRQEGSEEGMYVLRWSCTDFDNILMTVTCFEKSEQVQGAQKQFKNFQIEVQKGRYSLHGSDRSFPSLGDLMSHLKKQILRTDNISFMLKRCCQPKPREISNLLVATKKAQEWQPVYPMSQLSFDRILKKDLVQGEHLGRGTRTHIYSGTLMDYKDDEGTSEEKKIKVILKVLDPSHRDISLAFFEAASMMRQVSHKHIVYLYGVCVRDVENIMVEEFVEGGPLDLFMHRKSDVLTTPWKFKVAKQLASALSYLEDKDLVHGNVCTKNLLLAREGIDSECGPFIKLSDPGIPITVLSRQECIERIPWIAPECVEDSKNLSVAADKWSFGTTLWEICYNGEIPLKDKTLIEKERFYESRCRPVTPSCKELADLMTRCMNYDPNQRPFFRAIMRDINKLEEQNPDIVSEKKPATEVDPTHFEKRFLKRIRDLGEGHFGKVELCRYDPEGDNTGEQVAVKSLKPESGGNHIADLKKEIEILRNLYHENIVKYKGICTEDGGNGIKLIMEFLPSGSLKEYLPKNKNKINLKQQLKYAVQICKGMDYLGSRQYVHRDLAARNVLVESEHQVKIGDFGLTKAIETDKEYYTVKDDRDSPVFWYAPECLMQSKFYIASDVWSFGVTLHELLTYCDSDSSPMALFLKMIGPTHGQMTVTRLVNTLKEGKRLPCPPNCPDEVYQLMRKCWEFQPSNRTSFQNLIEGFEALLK
# [9] = target: Non-receptor tyrosine-protein kinase TYK2 (Homo sapiens, UniProt P29597); assay: Inhibition of TYK2 (unknown origin) in presence of Mg/ATP mixture by [gamma p33]-ATP based radiometric assay
# Chain of Non-receptor tyrosine-protein kinase TYK2 (P29597 whole entry): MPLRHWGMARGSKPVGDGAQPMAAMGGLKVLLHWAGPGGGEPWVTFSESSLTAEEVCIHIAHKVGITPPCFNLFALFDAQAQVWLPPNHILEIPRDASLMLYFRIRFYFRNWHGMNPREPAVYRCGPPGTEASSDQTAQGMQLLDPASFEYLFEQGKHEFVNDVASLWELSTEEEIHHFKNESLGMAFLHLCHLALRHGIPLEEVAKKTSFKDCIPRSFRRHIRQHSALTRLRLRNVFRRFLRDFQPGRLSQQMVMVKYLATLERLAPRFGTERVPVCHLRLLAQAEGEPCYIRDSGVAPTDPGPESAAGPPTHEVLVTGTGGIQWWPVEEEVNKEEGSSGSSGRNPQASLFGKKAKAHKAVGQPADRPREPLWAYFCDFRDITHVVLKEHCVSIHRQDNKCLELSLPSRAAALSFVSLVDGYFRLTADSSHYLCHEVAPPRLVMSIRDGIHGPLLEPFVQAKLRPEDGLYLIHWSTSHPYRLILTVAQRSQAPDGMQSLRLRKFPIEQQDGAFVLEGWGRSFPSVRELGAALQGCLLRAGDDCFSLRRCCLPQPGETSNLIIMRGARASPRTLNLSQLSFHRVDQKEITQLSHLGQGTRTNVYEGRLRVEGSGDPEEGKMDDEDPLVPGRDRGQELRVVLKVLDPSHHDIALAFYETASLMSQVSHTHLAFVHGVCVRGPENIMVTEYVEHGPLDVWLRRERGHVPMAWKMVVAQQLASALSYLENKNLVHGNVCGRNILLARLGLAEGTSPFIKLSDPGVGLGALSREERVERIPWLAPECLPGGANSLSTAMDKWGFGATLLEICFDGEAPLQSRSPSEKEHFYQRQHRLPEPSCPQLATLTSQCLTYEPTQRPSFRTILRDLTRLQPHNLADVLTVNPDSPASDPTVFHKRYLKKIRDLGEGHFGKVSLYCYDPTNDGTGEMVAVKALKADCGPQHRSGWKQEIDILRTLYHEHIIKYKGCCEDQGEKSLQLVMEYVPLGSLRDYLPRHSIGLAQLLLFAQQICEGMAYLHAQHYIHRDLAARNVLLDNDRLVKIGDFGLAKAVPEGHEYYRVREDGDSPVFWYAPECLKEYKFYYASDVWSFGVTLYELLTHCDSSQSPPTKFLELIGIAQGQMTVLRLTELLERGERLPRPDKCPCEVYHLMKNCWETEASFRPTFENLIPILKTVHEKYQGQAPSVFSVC
# [10] = target: T3, Tyrosine-protein kinase JAK3 (Homo sapiens, UniProt P52333); assay: Inhibition of JAK3 (unknown origin) in presence of Mg/ATP mixture by [gamma p33]-ATP based radiometric assay
# T3 sequence (P52333 whole entry): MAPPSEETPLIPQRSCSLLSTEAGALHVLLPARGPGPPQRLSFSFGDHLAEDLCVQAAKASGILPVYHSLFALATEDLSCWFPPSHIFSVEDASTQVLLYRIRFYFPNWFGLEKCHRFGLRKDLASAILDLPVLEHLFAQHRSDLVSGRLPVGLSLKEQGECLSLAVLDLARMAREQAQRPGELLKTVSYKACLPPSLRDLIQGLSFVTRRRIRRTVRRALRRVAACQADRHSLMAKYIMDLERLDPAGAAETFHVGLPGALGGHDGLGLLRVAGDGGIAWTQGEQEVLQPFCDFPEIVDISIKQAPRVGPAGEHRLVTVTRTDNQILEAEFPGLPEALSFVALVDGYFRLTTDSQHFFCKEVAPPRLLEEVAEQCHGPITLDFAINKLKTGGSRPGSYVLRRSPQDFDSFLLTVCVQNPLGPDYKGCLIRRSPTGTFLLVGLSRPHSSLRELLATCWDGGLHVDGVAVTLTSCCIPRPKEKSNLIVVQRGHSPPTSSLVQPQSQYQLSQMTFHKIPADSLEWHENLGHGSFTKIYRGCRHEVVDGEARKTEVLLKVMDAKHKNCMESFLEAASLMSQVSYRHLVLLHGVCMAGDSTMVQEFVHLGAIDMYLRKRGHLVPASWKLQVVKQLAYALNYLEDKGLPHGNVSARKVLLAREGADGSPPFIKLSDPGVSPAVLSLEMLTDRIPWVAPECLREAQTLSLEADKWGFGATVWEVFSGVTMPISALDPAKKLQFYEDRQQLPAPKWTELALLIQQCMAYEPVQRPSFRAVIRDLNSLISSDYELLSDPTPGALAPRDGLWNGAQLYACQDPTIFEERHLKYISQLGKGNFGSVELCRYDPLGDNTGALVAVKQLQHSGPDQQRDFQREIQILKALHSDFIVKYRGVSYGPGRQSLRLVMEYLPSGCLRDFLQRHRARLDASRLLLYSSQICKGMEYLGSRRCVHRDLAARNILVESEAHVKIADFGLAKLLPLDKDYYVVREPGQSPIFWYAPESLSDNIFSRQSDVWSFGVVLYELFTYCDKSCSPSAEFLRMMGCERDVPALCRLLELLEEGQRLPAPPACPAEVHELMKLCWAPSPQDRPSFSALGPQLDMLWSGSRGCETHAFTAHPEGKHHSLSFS
# [11] = Selectivity ratio of IC50 for JAK3 (unknown origin) to IC50 for JAK2 (unknown origin)
# [12] = Selectivity ratio of IC50 for FLT3 (unknown origin) to IC50 for JAK2 (unknown origin)
# [13] = Selectivity ratio of IC50 for TYK2 (unknown origin) to IC50 for JAK2 (unknown origin)
# [14] = Clearance in Sprague-Dawley rat at 5 mg/kg, po measured upto 24 hrs by LC-MS/MS analysis; assay type: ADME, organism-based; details: in vivo
# How it was run: (§3)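 Sprague–Dawley rats, n = 5, dosed at 5 mg/kg as a solution in 2% ethanol and 1% Tween 80, pH 5.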
# [15] = Tmax in Sprague-Dawley rat at 5 mg/kg, po measured upto 24 hrs by LC-MS/MS analysis; assay type: ADME, organism-based; details: in vivo, po, 5 mg/kg, 24 h
# How it was run: (§4)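 Sprague–Dawley rats, n = 5 per group, dosed at 5 mg/kg as a solution in 2% ethanol and 1% Tween 80, pH 5.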
# [16] = Cmax in Sprague-Dawley rat at 5 mg/kg, po measured upto 24 hrs by LC-MS/MS analysis; assay type: ADME, organism-based; design: dose 5 mg/kg, time < 24 hrs, route po; details: in vivo, 24 h; how it was run: as §3
# [17] = Half life in Sprague-Dawley rat at 5 mg/kg, po measured upto 24 hrs by LC-MS/MS analysis; assay type: ADME, organism-based; details: in vivo, po, 5 mg/kg, 24 h; how it was run: as §3
# [18] = Oral bioavailability in Sprague-Dawley rat at 5 mg/kg measured upto 24 hrs by LC-MS/MS analysis; assay type: ADME, organism-based; details: in vivo; how it was run: as §4
# [19] = AUC(0 to t) in Sprague-Dawley rat at 5 mg/kg, po measured upto 24 hrs by LC-MS/MS analysis; assay type: ADME, organism-based; design: time < 24 hrs, dose 5 mg/kg, route po; details: in vivo; how it was run: as §3
Compound,IC50 [1],Activity [2],IC50 [3],half-life [4],IC50 [5],IC50 [6],IC50 [7],IC50 [8],IC50 [9],IC50 [10],Ratio IC50 [11],Ratio IC50 [12],Ratio IC50 [13],CL [14],Tmax [15],Cmax [16],t1/2 [17],bioavailability [18],AUCt [19]
Cc1cnc(Nc2ccc(CCNC(=O)CCl)cc2)nc1-c1cnn(C(C)C)c1,1680 nM,48%,1550 nM,0.493 h,372 nM,,,,,,,,,,,,,,
C=CC(=O)NCc1ccc(Nc2ncc(C)c(-c3cnn(C(C)C)c3)n2)cc1,1760 nM,13%,245 nM,1.79 h,129 nM,320 nM,8 nM,106 nM,77 nM,208 nM,41.6,40,9.6,,,,,,
CCCCS(=O)(=O)NCc1ccc(Nc2ncc(C)c(-c3cnn(C(C)C)c3)n2)cc1,1670 nM,15%,421 nM,1.64 h,182 nM,,,,,,,,,,,,,,
Cc1cnc(Nc2ccc(CCNC(=O)/C=C/CN(C)C)cc2)nc1-c1cnn(C(C)C)c1,> 10000 nM,64%,2190 nM,0.902 h,1140 nM,,,,,,,,,,,,,,
Cc1cnc(Nc2ccc(CCNC(=O)/C=C/C(=O)c3ccccc3)cc2)nc1-c1cnn(C(C)C)c1,882 nM,34%,279 nM,0.57 h,178 nM,,,,,,,,,,,,,,
Cc1cnc(Nc2ccc(CNC(=O)CCl)cc2)nc1-c1cnn(C(C)C)c1,961 nM,6%,150 nM,0.72 h,98.1 nM,206 nM,3 nM,73 nM,33 nM,166 nM,55.3,68.7,10,,,,,,
Cc1cnc(Nc2ccc(CNC(=O)CCCN(C)C)cc2)nc1-c1cnn(C(C)C)c1,5840 nM,55%,1960 nM,1.27 h,870 nM,,,,,,,,,,,,,,
CCCS(=O)(=O)NCc1ccc(Nc2ncc(C)c(-c3cnn(C(C)C)c3)n2)cc1,885 nM,10%,108 nM,> 2 h,101 nM,,,,,,,,,,,,,,
Cc1cnc(Nc2ccc(CNC(=O)/C=C/C(=O)c3ccccc3)cc2)nc1-c1cnn(C(C)C)c1,756 nM,5%,563 nM,0.913 h,87.5 nM,108 nM,7 nM,43 nM,43 nM,54 nM,7.7,15.4,6.1,,,,,,
Cc1cnc(Nc2ccc(CCNC(=O)CCCN(C)C)cc2)nc1-c1cnn(C(C)C)c1,> 10000 nM,77%,5230 nM,1 h,3310 nM,,,,,,,,,,,,,,
Cc1cnc(Nc2ccc(CNC(=O)CCCl)cc2)nc1-c1cnn(C(C)C)c1,5560 nM,45%,985 nM,0.742 h,385 nM,,,,,,,,,,,,,,
Cc1cnc(Nc2ccc(CCNC(=O)CCCl)cc2)nc1-c1cnn(C(C)C)c1,> 10000 nM,67%,5620 nM,0.672 h,2200 nM,,,,,,,,,,,,,,
Cc1cnc(Nc2ccc(CNC(=O)/C=C/CN(C)C)cc2)nc1-c1cnn(C(C)C)c1,826 nM,35%,880 nM,1.09 h,265 nM,,,,,,,,,,,,,,
Cc1cnc(Nc2ccc(CNC(=O)C3CC3)cc2)nc1-c1cnn(C(C)C)c1,1280 nM,9%,205 nM,> 2 h,72 nM,311 nM,4 nM,87 nM,62 nM,156 nM,39,77.7,15.5,,,,,,
Cc1cnc(Nc2ccc(CNS(=O)(=O)C3CC3)cc2)nc1-c1cnn(C(C)C)c1,1250 nM,1%,109 nM,> 2 h,53.3 nM,297 nM,5 nM,178 nM,204 nM,265 nM,53,59.4,40.8,355 mL/min/kg,1.6 h,89.3 ng/mL,3.5 h,40.5%,2011.6 ng·h/mL
C=CS(=O)(=O)NCCc1ccc(Nc2ncc(C)c(-c3cnn(C(C)C)c3)n2)cc1,1800 nM,30%,761 nM,1.48 h,169 nM,,,,,,,,,,,,,,

# — ChEMBL document CHEMBL5325511, “Discovery of N-(4-(Aminomethyl)phenyl)-5-methylpyrimidin-2-amine Derivatives as Potent and Selective JAK2 Inhibitors” (ACS Med Chem Lett, 2023)
